Test results as given in ChEMBL document CHEMBL1144027, “Synthesis and antimycobacterial evaluation of newer 1-cyclopropyl-1,4-dihydro-6-fluoro-7-(substituted secondary amino)-8-methoxy-5-(sub)-4-oxoquinoline-3-carboxylic acids” (Bioorg Med Chem, 2008).
Converted amounts (≈) assume the structure as drawn.

System: Mycobacterium tuberculosis
Assay: Antimycobacterial activity against multidrug resistant Mycobacterium tuberculosis by agar dilution method
Assay type: functional
Procedure, shortened: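 Agar dilution MIC on Middlebrook 7H11 agar with OADC, following the NCCLS-recommended approach, run in duplicate. The MDR clinical isolate was resistant to isoniazid, rifampicin, ethambutol and ofloxacin.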

Point of comparison: NNC(=O)c1ccncc1 [ISONIAZID], MIC 45.6 µM (≈ 6.25 µg/mL). Against it:
- COc1c(N2CCN(C)C(c3ccccc3)C2)c(F)c([N+](=O)[O-])c2c(=O)c(C(=O)O)cn(C3CC3)c12 (centres undefined) — 15-fold lower, 3.14 µM (≈ 1.56 µg/mL)
- CCN(CC)C(=O)C1CCCN(c2c(F)cc3c(=O)c(C(=O)O)cn(C4CC4)c3c2OC)C1 (centres undefined) — 13-fold lower, 3.39 µM (≈ 1.56 µg/mL)
- COc1c(N2CCN(Cc3ccc4c(c3)OCO4)CC2)c(F)cc2c(=O)c(C(=O)O)cn(C3CC3)c12 — 29-fold lower, 1.57 µM (≈ 0.778 µg/mL)
- COc1c(N2CCc3ccccc3C2C(=O)NC(C)(C)C)c(F)c([N+](=O)[O-])c2c(=O)c(C(=O)O)cn(C3CC3)c12 (centres undefined) — 16-fold lower, 2.82 µM (≈ 1.56 µg/mL)
- COc1c(N2CCC3(CC2)OCCO3)c(F)cc2c(=O)c(C(=O)O)cn(C3CC3)c12 — 25-fold lower, 1.86 µM (≈ 0.778 µg/mL)
- COc1c(N2CCN(C(c3ccccc3)c3ccc(Cl)cc3)CC2)c(F)c([N+](=O)[O-])c2c(=O)c(C(=O)O)cn(C3CC3)c12 (centres undefined) — 36-fold lower, 1.28 µM (≈ 0.777 µg/mL)
- COc1c(N2CCN(C(=O)C3COc4ccccc4O3)CC2)c(F)cc2c(=O)c(C(=O)O)cn(C3CC3)c12 (centres undefined) — 62-fold lower, 0.74 µM (≈ 0.387 µg/mL)
- COc1ccc(CC2C3=C(CCCC3)CCN2c2c(F)c(N)c3c(=O)c(C(=O)O)cn(C4CC4)c3c2OC)cc1 (centres undefined) — 16-fold lower, 2.85 µM (≈ 1.56 µg/mL)
- COc1c(N2CCn3cc(C(=O)O)nc3C2)c(F)c([N+](=O)[O-])c2c(=O)c(C(=O)O)cn(C3CC3)c12 — 28-fold lower, 1.6 µM (≈ 0.78 µg/mL)
- CCN(CC)C(=O)C1CCCN(c2c(F)c([N+](=O)[O-])c3c(=O)c(C(=O)O)cn(C4CC4)c3c2OC)C1 (centres undefined) — 29-fold lower, 1.55 µM (≈ 0.782 µg/mL)
- COc1ccc(CC2C3=C(CCCC3)CCN2c2c(F)c([N+](=O)[O-])c3c(=O)c(C(=O)O)cn(C4CC4)c3c2OC)cc1 (centres undefined) — 140-fold lower, 0.33 µM (≈ 0.191 µg/mL)
- COc1ccc(CC2C3=C(CCCC3)CCN2c2c(F)cc3c(=O)c(C(=O)O)cn(C4CC4)c3c2OC)cc1 (centres undefined) — 31-fold lower, 1.46 µM (≈ 0.778 µg/mL)
- COc1c(N2CCSCC2)c(F)cc2c(=O)c(C(=O)O)cn(C3CC3)c12 — 22-fold lower, 2.06 µM (≈ 0.78 µg/mL)
- COc1c(N2CC(C)OC(C)C2)c(F)cc2c(=O)c(C(=O)O)cn(C3CC3)c12 (centres undefined) — 11-fold lower, 3.99 µM (≈ 1.56 µg/mL)
- COc1c(N2CCN(C(=O)C3COc4ccccc4O3)CC2)c(F)c([N+](=O)[O-])c2c(=O)c(C(=O)O)cn(C3CC3)c12 (centres undefined) — 17-fold lower, 2.74 µM (≈ 1.56 µg/mL)
- COc1c(N2COCC2(C)C)c(F)c([N+](=O)[O-])c2c(=O)c(C(=O)O)cn(C3CC3)c12 — 49-fold lower, 0.93 µM (≈ 0.392 µg/mL)
- COc1c(N2COCC2(C)C)c(F)cc2c(=O)c(C(=O)O)cn(C3CC3)c12 — 22-fold lower, 2.07 µM (≈ 0.779 µg/mL)
- COc1c(N2CC(C)OC(C)C2)c(F)c([N+](=O)[O-])c2c(=O)c(C(=O)O)cn(C3CC3)c12 (centres undefined) — 25-fold lower, 1.79 µM (≈ 0.779 µg/mL)
- COc1c(N2CCC3(CC2)OCCO3)c(F)c([N+](=O)[O-])c2c(=O)c(C(=O)O)cn(C3CC3)c12 — 110-fold lower, 0.41 µM (≈ 0.19 µg/mL)
- COc1c(N2CCSCC2)c(F)c([N+](=O)[O-])c2c(=O)c(C(=O)O)cn(C3CC3)c12 — 25-fold lower, 1.84 µM (≈ 0.779 µg/mL)
- COc1c(N2CCn3cc(C(=O)O)nc3C2)c(F)cc2c(=O)c(C(=O)O)cn(C3CC3)c12 — 26-fold lower, 1.76 µM (≈ 0.779 µg/mL)
- COc1c(N2CCN(Cc3ccc4c(c3)OCO4)CC2)c(F)c([N+](=O)[O-])c2c(=O)c(C(=O)O)cn(C3CC3)c12 — 130-fold lower, 0.35 µM (≈ 0.189 µg/mL)
- COc1c(N2CCNC(C)C2)c(F)cc2c(=O)c(C(=O)O)cn(C3CC3)c12 (centres undefined) [GATIFLOXACIN] — 5.5-fold lower, 8.34 µM (≈ 3.13 µg/mL)
